Inconclusive results are not listed.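 Rule for the calls, unless noted: active = cell viability at or below a set limit in both duplicate runs, the limit being the all-compound median minus 4 SD (cut at about 23% in these data, passing the limit was not always enough); inconclusive = no clear call, values can overlap the other calls; inactive = the rest.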
Tests used:
[1] = OD615 S. cerevisiae growth inhibition, permissive medium, pilot counter-assay, permissive growth control for S. cerevisiae lifespan shortening project (AID 705;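 active = growth inhibition above 25% in both replicates, a cutoff set 3 SD above the mean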); conditions: OD615, 24 h, at 10 µM, stronger effect = higher value
In short: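 System: engineered DeaD yeast; Medium: permissive raffinose/galactose medium; Compound dosing: 10 µM single dose, 0.25% DMSO; Incubation: 4 h cell pre-growth, 24 h exposure at 30 °C; Technique: OD at 615 nm; Evaluation: growth inhibition from lowered OD615 after 24 h.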

[2] = Restrictive medium S. cerevisiae growth inhibition, OD615, pilot screen of yeast lifespan reduction project, restrictive growth control (AID 706;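 active = growth inhibition above a set limit, 3 SD over mean compound inhibition, in both replicates, cut at about 43% in these data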;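 note: modified DeaD lifespan yeast strain shifted to restrictive glucose medium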); conditions: OD615, 48 h, at 10 µM, stronger effect = higher value
In short: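 Material: modified S. cerevisiae; buffer or medium: CSMM-D glucose medium; doses: one concentration, 10 µM final, 0.25% DMSO; incubation: 48 h compound exposure at 30 °C; detection: optical density at 615 nm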

[3] = viability gain of MRP-1-high H69AR cells under doxorubicin, pilot screen, MRP-1 activator project, CellTiter-Glo, duplicate (AID 807;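 active = viability increase at or above a cutoff of the median across tested compounds plus 3 SD, cut at about 8.5% in these data, passing the limit was not always enough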;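 note: compound pretreatment 18-22 h then 72 h combined with doxorubicin; 0% = doxorubicin alone and 100% = vehicle without doxorubicin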); conditions: H69AR viability with doxorubicin, CellTiter-Glo luminescence; at 10 µM; stronger effect = higher value
[4] = growth suppression of beta-catenin knockout HCT116, pilot screen, human colon tumor cells (AID 823); conditions: CellTiter-Glo, 60 h, at 10 µM, stronger effect = lower value;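 note: 0% = wells killed by 20 µM Hyamine and 100% = untreated DMSO cell wells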
[5] = growth suppression of PTEN-deleted HCT116, pilot screen, cell-based, HCT116 clonal line, CellTiter-Glo (AID 824;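 active = viability at or below 27.92% in each of two runs, the all-compound median minus 4 SD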;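 note: 0% = 20 µM Hyamine control and 100% = vehicle cell control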); conditions: 60 h, at 10 µM, stronger effect = lower value
[6] = inhibitors of the yeast RAM network, pilot screen, dse1pr::URA3 reporter, 5-FOA selection (AID 869;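 active = inhibition over a set limit, the all-compound mean plus 3 SD, in both replicate runs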;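 note: 0% = DMSO wells with no growth and 100% = 10 µM 1-NA-PP1 with full growth; RAM network block rescues cells from 5-FOA so hits raise OD615 growth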); conditions: S. cerevisiae dse1pr::URA3 5-FOA growth, OD615, 2 d; at 10 µM; stronger effect = higher value; strain carries analog-sensitive mutant Cbk1 kinase
[7] = RAM signaling pathway blockade in yeast – S. cerevisiae, Pdr1DBD-CYC8 efflux-inhibited sensitized strain, primary screen (AID 1298;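 active = RAM network inhibition above 8.4% in each of two replicates, 3 SD over the compound average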;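 note: 0% = DMSO untreated cells without growth and 100% = 10 µM 1-NA-PP1 full growth; higher means more yeast growth rescued from 5-FOA killing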); conditions: S. cerevisiae cbk1-as DSE1-URA3 strain, 5-FOA growth OD615, 2 d; at 50 µM; stronger effect = higher value

COc1cccc(C(=O)N2CCSC2=S)c1
inactive: growth inhibition [1] -10.4% | growth inhibition [2] 3.34% | viability increase [3] -0.12% | viability [4] 97% | viability [5] 97.5% | inhibition [6] 0% | RAM network inhibition [7] -1.3%

Cc1cc(Nc2c(C)cccc2C)n2nc(C)nc2n1
inactive: growth inhibition [1] -4.35% | growth inhibition [2] 7.11% | viability increase [3] -0.85% | viability [4] 104% | viability [5] 111% | inhibition [6] 2.33% | RAM network inhibition [7] 0.16%

CCN(CC)S(=O)(=O)c1ccc(C(=O)Nc2nnc(C(C)C)s2)cc1
inactive: growth inhibition [1] -12.7% | growth inhibition [2] -1.79% | viability increase [3] 0.3% | viability [4] 104% | viability [5] 95% | inhibition [6] 1.25% | RAM network inhibition [7] 4.27%

CC(=O)C1=C(C)NC(=O)NC1c1ccccc1 (configuration not stated)
inactive: growth inhibition [1] -7.36% | growth inhibition [2] -18.6% | viability increase [3] -2.61% | viability [4] 87.3% | viability [5] 91.5% | inhibition [6] 1.03% | RAM network inhibition [7] 5.38%

CN(C)Cc1nc2c([nH]1)c(=O)n(C)c(=O)n2C
inactive: growth inhibition [1] -6.75% | growth inhibition [2] -18% | viability increase [3] -1.31% | viability [4] 95.1% | viability [5] 92.7% | inhibition [6] 1% | RAM network inhibition [7] 4.51%

CCN(CC)C(=O)c1sc(NC(=O)c2ccoc2C)c(C(=O)OC)c1C
inactive: growth inhibition [1] -5.36% | growth inhibition [2] 5.77% | viability increase [3] -1.15% | viability [4] 83.4% | viability [5] 90.6% | inhibition [6] 1.33% | RAM network inhibition [7] 7.43%

CCCCN=C(C)c1c(O)c2ccccc2oc1=O
inactive: growth inhibition [1] -2.92% | growth inhibition [2] 5.07% | viability increase [3] -1.49% | viability [4] 102% | viability [5] 95.9% | inhibition [6] 0.01% | RAM network inhibition [7] -2%

Cn1c(=O)c2c(nc(NC3CCCCC3)n2Cc2ccccc2)n(C)c1=O
inactive: growth inhibition [1] -0.82% | growth inhibition [2] 4.89% | viability increase [3] -3.11% | viability [4] 78.9% | viability [5] 75.5% | inhibition [6] 2.92% | RAM network inhibition [7] 3.48%

CCOC(=O)CSC1=C(C#N)C(c2ccc(Cl)cc2)CC(=O)N1 (configuration not stated)
inactive: growth inhibition [1] -15.6% | growth inhibition [2] -15.6% | viability increase [3] 0.52% | viability [4] 87.8% | viability [5] 82.5% | inhibition [6] 0.69% | RAM network inhibition [7] 0.53%

Cc1onc(-c2ccccc2)c1C(=O)Nc1ccccc1C#N
inactive: growth inhibition [1] -5.39% | growth inhibition [2] -4.02% | viability increase [3] -2.87% | viability [4] 97.3% | viability [5] 91.8% | inhibition [6] 1.89% | RAM network inhibition [7] 2.87%

CC1(C)CC(=O)N(CC(=O)O)c2ccccc2S1(=O)=O
inactive: growth inhibition [1] -4.39% | growth inhibition [2] 4.7% | viability increase [3] -0.77% | viability [4] 99.8% | viability [5] 96.3% | inhibition [6] 1.42% | RAM network inhibition [7] 4.48%

CCOC(=O)C1CCN(S(=O)(=O)c2cccc3nonc23)CC1
inactive: growth inhibition [1] -5.04% | growth inhibition [2] -10.7% | viability increase [3] 0.01% | viability [4] 100% | viability [5] 96.8% | inhibition [6] 1.46% | RAM network inhibition [7] -1.5%

COc1ccc2nc(SCc3nc(N)nc(Nc4ccccc4)n3)[nH]c2c1
inactive: growth inhibition [1] -8.8% | growth inhibition [2] 15.4% | viability increase [3] 0.65% | viability [4] 67.7% | viability [5] 80.3% | inhibition [6] 0.72% | RAM network inhibition [7] 6.33%

CC1CCc2nn(CC(=O)NC3CCCC(C)C3C)cc2C1 (configuration not stated)
inactive: growth inhibition [1] -6.6% | growth inhibition [2] -6.19% | viability increase [3] 1.67% | viability [4] 97.5% | viability [5] 85.3% | inhibition [6] -0.3% | RAM network inhibition [7] 1.94%

CCN(CC)CC(O)COc1ccccc1C(=O)CCc1ccccc1 (configuration not stated)
inactive: growth inhibition [1] -17.4% | growth inhibition [2] -14.3% | viability increase [3] -4.88% | viability [4] 73% | viability [5] 80.5% | inhibition [6] 0.58% | RAM network inhibition [7] 4.17%

O=C(NCCn1ccc2ccccc21)c1ccc2c(c1)OCO2
inactive: growth inhibition [1] -2.72% | growth inhibition [2] -4.68% | viability increase [3] 0.1% | viability [4] 101% | viability [5] 94.4% | inhibition [6] 0.58% | RAM network inhibition [7] 6.97%

Cc1cc(N=CC2=C(O)CC(C)(C)CC2=O)no1
inactive: growth inhibition [1] -11.7% | growth inhibition [2] -3.7% | viability increase [3] 0.49% | viability [4] 93.2% | viability [5] 104% | inhibition [6] 1.94% | RAM network inhibition [7] 1.04%

O=C(NCc1cccs1)C1CCN(S(=O)(=O)c2cccc3cccnc23)CC1
inactive: growth inhibition [1] -3.73% | growth inhibition [2] -6.17% | viability increase [3] -0.65% | viability [4] 93% | viability [5] 90.7% | inhibition [6] -0.03% | RAM network inhibition [7] 1.45%

O=C(Nc1nc(-c2cccs2)cs1)c1ccc(S(=O)(=O)N2CCCCC2)cc1
inactive: growth inhibition [1] 0.945% | growth inhibition [2] -2.17% | viability increase [3] -3.02% | viability [4] 71.7% | viability [5] 61.8% | inhibition [6] 1.4% | RAM network inhibition [7] 4.06%

O=C(Cn1nc(-c2ccccc2)ccc1=O)Nc1ccc(N2CCN(C(=O)c3ccccc3)CC2)cc1
inactive: growth inhibition [1] -10.1% | growth inhibition [2] -24.7% | viability increase [3] -1.77% | viability [4] 94.5% | viability [5] 87.3% | inhibition [6] 2.17% | RAM network inhibition [7] 8.82%

COc1cc(C2NC(=O)NC(C)=C2C(=O)OCc2ccc(C)cc2)cc(OC)c1O (configuration not stated)
inactive: growth inhibition [1] -12.9% | growth inhibition [2] -10.8% | viability increase [3] 3.29% | viability [4] 89.9% | viability [5] 82.1% | inhibition [6] 0.03% | RAM network inhibition [7] 0.58%

CCN1C(=O)NC(c2cccnc2)C(C(=O)OC)=C1C (configuration not stated)
inactive: growth inhibition [1] -17.7% | growth inhibition [2] -5.54% | viability increase [3] -1.3% | viability [4] 99.5% | viability [5] 99.9% | inhibition [6] 0.735% | RAM network inhibition [7] 0.25%

CN(C)CCNC(=O)c1cc2c(=O)n(C)c3ccccc3c2n1C
inactive: growth inhibition [1] 0.095% | growth inhibition [2] -1.67% | viability increase [3] -5.64% | viability [4] 52.9% | viability [5] 54.4% | inhibition [6] 1.12% | RAM network inhibition [7] -0.26%

Cn1cc(S(=O)(=O)CC(=O)Nc2ccc3c(c2)OCO3)c2ccccc21
inactive: growth inhibition [1] -1.92% | growth inhibition [2] 4.48% | viability increase [3] -2.54% | viability [4] 95.9% | viability [5] 92.1% | inhibition [6] 0.5% | RAM network inhibition [7] 5.14%

COc1cccc(CNC(=O)c2ccc(NC(=O)C3CCCO3)cc2)c1 (configuration not stated)
inactive: growth inhibition [1] -23.1% | growth inhibition [2] -16.5% | viability increase [3] 0.53% | viability [4] 95.1% | viability [5] 97.2% | inhibition [6] 1.14% | RAM network inhibition [7] 7.03%

COCC(C)NC(=O)c1ccc(N(C)C)cc1 (configuration not stated)
inactive: growth inhibition [1] 2.19% | growth inhibition [2] 8.57% | viability increase [3] 2.2% | viability [4] 104% | viability [5] 94.5% | inhibition [6] 2.1% | RAM network inhibition [7] 0.51%

CCOC(=O)N1CCc2c(sc(NC(C)=O)c2C(N)=O)C1
inactive: growth inhibition [1] -5.06% | growth inhibition [2] -16.1% | viability increase [3] -1.9% | viability [4] 103% | viability [5] 99.3% | inhibition [6] 1.6% | RAM network inhibition [7] 0.58%

O=C(c1cccc2c1-c1ccccc1/C2=N/O)N1CCCCC1
inactive: growth inhibition [1] 6.27% | growth inhibition [2] -0.58% | viability increase [3] -3.72% | viability [4] 88.5% | viability [5] 92.3% | inhibition [6] 0.91% | RAM network inhibition [7] 4.23%

c1ccc(-c2cnnc(N3CCCCC3)n2)cc1
inactive: growth inhibition [1] -4.88% | growth inhibition [2] 8.84% | viability increase [3] -1.75% | viability [4] 102% | viability [5] 97.4% | inhibition [6] 0.13% | RAM network inhibition [7] 5.69%

COc1ccc(CCC(C(O)C(F)(F)F)S(=O)c2ccccc2)cc1 (configuration not stated)
inactive: growth inhibition [1] -4.67% | growth inhibition [2] -15.5% | viability increase [3] -0.87% | viability [4] 95.4% | viability [5] 101% | inhibition [6] 0.54% | RAM network inhibition [7] 7.13%

O=C(CSc1nnc(-c2ccccc2)o1)Nc1ccccc1F
inactive: growth inhibition [1] -5.54% | growth inhibition [2] -2.1% | viability increase [3] -3.62% | viability [4] 37.7% | viability [5] 38% | inhibition [6] 2.13% | RAM network inhibition [7] 8.53%

COc1cccc(NC(=O)CSc2nnc(-c3ccc(C)cc3)o2)c1
inactive: growth inhibition [1] -10.3% | growth inhibition [2] -11.9% | viability increase [3] -0.97% | viability [4] 93.9% | viability [5] 93.8% | inhibition [6] 2.13% | RAM network inhibition [7] 4%

COCCn1c(C)cc(C(=O)CSc2nnc3ccccn23)c1C
inactive: growth inhibition [1] 8.47% | growth inhibition [2] 3.52% | viability increase [3] -1.95% | viability [4] 98.8% | viability [5] 91.7% | inhibition [6] 0.76% | RAM network inhibition [7] 2.51%

Cn1c(SCc2nc(-c3ccc(Cl)cc3)no2)nnc1-c1ccco1
inactive: growth inhibition [1] -8.54% | growth inhibition [2] -0.675% | viability increase [3] -2.85% | viability [4] 90.6% | viability [5] 85.6% | inhibition [6] 2.02% | RAM network inhibition [7] 6.31%

C=C(C)CSc1nnc(-c2cccc(Cl)c2)n1N
inactive: growth inhibition [1] 3.94% | growth inhibition [2] 14.4% | viability increase [3] 0.23% | viability [4] 95.9% | viability [5] 91.5% | inhibition [6] 1.77% | RAM network inhibition [7] -0.48%

Cn1c(=O)c2c(nc(SCCN3CCOCC3)n2Cc2ccc(Cl)cc2)n(C)c1=O
inactive: growth inhibition [1] -5.34% | growth inhibition [2] 16.6% | viability increase [3] -3.32% | viability [4] 87.8% | viability [5] 84.1% | inhibition [6] 2.31% | RAM network inhibition [7] -0.47%
